Assay results: ChEMBL document CHEMBL1126197, “Orally active beta-lactam inhibitors of human leukocyte elastase-1. Activity of 3,3-diethyl-2-azetidinones” (J Med Chem, 1992)

Assays:
[1] = molecular target: T1, Neutrophil elastase (Homo sapiens) (UniProt P08246); assay: elastase inhibitory activity, evaluated for second order rate constant (time-dependent inhibition)
T1 sequence (whole entry): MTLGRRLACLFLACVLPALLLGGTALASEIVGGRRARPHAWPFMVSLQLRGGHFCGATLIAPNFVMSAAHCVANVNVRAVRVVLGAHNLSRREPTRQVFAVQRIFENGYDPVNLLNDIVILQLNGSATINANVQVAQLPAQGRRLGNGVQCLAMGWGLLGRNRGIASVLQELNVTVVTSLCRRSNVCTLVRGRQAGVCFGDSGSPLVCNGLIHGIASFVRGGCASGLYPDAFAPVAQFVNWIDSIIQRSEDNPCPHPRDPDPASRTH
Outline: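 HLE-catalyzed hydrolysis of MeO-Suc-Ala-Ala-Pro-Ala-pNA was followed while enzyme inactivation was monitored for 15 min. Second-order rate constants (kobs/I, M-1 s-1) were derived from this time-dependent inactivation.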

[2] = molecular target: T1, Neutrophil elastase (Homo sapiens); assay: Percent inhibition in elastase-induced lung haemorrhage, when the compound is dosed orally at 30 mg/kg 30 min before challenge by HLE (Human leukocyte elastase); type: functional, organism-based; design: dose 30 mg/kg
Outline: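 Anesthetized hamsters received the compound orally 30 min before intratracheal instillation of 50 units HLE. After 3 h, hemoglobin in the lung lavage was measured spectrophotometrically. Percent inhibition of hemorrhage was calculated for the drug-treated group against the vehicle-only group.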

Row | Structure (SMILES) | second order rate constant kobs/[I] [1] [M⁻¹ s⁻¹] | inhibition [2] [%]
1 | CCC1(CC)C(=O)N(C(=O)NCc2ccc([N+](=O)[O-])cc2)C1Oc1ccc(C(=O)O)cc1 (configuration not stated) | 5100 | 22
2 | CCC1(CC)C(=O)N(C(=O)NCCCC(O)c2ccccc2)C1Oc1ccc(C(=O)O)cc1 (configuration not stated) | 5100 | –
3 | CCC1(CC)C(=O)N(C(=O)NCc2ccco2)C1Oc1ccc(C(=O)O)cc1 (configuration not stated) | 5200 | 58
4 | CCC1(CC)C(=O)N(C(=O)NCc2ccc(C(N)=O)cc2)C1Oc1ccc(C(=O)O)cc1 (configuration not stated) | 4300 | 10
5 | CCC1(CC)C(=O)N(C(=O)NCc2ccc(C(=O)O)cc2)C1Oc1ccc(C(=O)O)cc1 (configuration not stated) | 2200 | 25
6 | CCC1(CC)C(=O)N(C(=O)NCc2ccc(OCc3ccccc3)cc2)C1Oc1ccc(C(=O)O)cc1 (configuration not stated) | 12000 | -9
7 | CCc1ccc(CNC(=O)N2C(=O)C(CC)(CC)C2Oc2ccc(C(=O)O)cc2)cc1 (configuration not stated) | 8200 | 46
8 | CCC1(CC)C(=O)N(C(=O)NCc2ccc(-c3ccccc3)cc2)C1Oc1ccc(CC(=O)O)cc1 (configuration not stated) | 29000 | 19
9 | CCC1(CC)C(=O)N(C(=O)NCc2ccc(OC)cc2)C1Oc1ccc(C(=O)O)cc1 (configuration not stated) | 5200 | 60
10 | CCC1(CC)C(=O)N(C(=O)NCc2ccc3c(c2)OCO3)C1Oc1ccc(C(=O)O)cc1 (configuration not stated) | 5000 | 10
11 | CCC1(CC)C(=O)N(C(=O)NCCCCCCc2ccccc2)C1Oc1ccc(C(=O)O)cc1 (configuration not stated) | 5000 | 14
12 | CCC1(CC)C(=O)N(C(=O)NCC2CCCCC2)C1Oc1ccc(C(=O)O)cc1 (configuration not stated) | 1400 | 0
13 | CCC1(CC)C(=O)N(C(=O)NCc2cccs2)C1Oc1ccc(C(=O)O)cc1 (configuration not stated) | 4900 | 52
14 | CCC1(CC)C(=O)N(C(=O)NCc2ccc(SC)cc2)C1Oc1ccc(C(=O)O)cc1 (configuration not stated) | 9400 | 28
15 | CCC1(CC)C(=O)N(C(=O)NCc2ccc(OC)c(C)c2)C1Oc1ccc(C(=O)O)cc1 (configuration not stated) | 13100 | 64
16 | CCC1(CC)C(=O)N(C(=O)NCc2ccc(C)cc2)C1Oc1ccc(CC(=O)O)cc1 (configuration not stated) | 4500 | 72
17 | CCC1(CC)C(=O)N(C(=O)NCc2ccsc2)C1Oc1ccc(C(=O)O)cc1 (configuration not stated) | 1300 | 53
18 | CCC1(CC)C(=O)N(C(=O)NCc2cc(C)cc(C)c2)C1Oc1ccc(C(=O)O)cc1 (configuration not stated) | 14700 | 69
19 | CCC1(CC)C(=O)N(C(=O)NCc2ccc(C(C)=O)cc2)C1Oc1ccc(C(=O)O)cc1 (configuration not stated) | 5900 | 37
20 | CCC1(CC)C(=O)N(C(=O)NCCCCOc2ccccc2)C1Oc1ccc(C(=O)O)cc1 (configuration not stated) | 3400 | 30
21 | CCC1(CC)C(=O)N(C(=O)NCc2ccc(C)c(C)c2)C1Oc1ccc(C(=O)O)cc1 (configuration not stated) | 21000 | 52
22 | CCN(Cc1ccccc1)C(=O)N1C(=O)C(CC)(CC)C1Oc1ccc(C(=O)O)cc1 (configuration not stated) | 2300 | 34
23 | CCC1(CC)C(=O)N(C(=O)NCc2ccc(C)c(OC)c2)C1Oc1ccc(C(=O)O)cc1 (configuration not stated) | 6500 | 76
24 | CCC1(CC)C(=O)N(C(=O)NCCCOc2ccccc2)C1Oc1ccc(C(=O)O)cc1 (configuration not stated) | 3500 | 40
25 | CCC1(CC)C(=O)N(C(=O)NCCCC(=O)c2ccccc2)C1Oc1ccc(C(=O)O)cc1 (configuration not stated) | 2000 | 0
26 | CCC1(CC)C(=O)N(C(=O)NCc2ccc(C)cc2C)C1Oc1ccc(C(=O)O)cc1 (configuration not stated) | 1500 | 45
27 | CCC1(CC)C(=O)N(C(=O)NCc2ccc(N(C)C)cc2)C1Oc1ccc(C(=O)O)cc1 (configuration not stated) | 10000 | 25
28 | CCCCNC(=O)N1C(=O)C(CC)(CC)C1Oc1ccc(C(=O)O)cc1 (configuration not stated) | 800 | 45
29 | CCCCCCCCCNC(=O)N1C(=O)C(CC)(CC)C1Oc1ccc(C(=O)O)cc1 (configuration not stated) | 8300 | –
30 | CCC1(CC)C(=O)N(C(=O)NCCC(=O)c2ccccc2)C1Oc1ccc(C(=O)O)cc1 (configuration not stated) | 2100 | 8

The next lines start with the values.

Row | second order rate constant kobs/[I] [1] [M⁻¹ s⁻¹] | inhibition [2] [%] | Structure (SMILES)
31 | 23200 | 24 | CCC1(CC)C(=O)N(C(=O)NCc2ccc(-c3ccccc3)cc2)C1Oc1ccc(C(=O)O)cc1 (configuration not stated)
32 | 2300 | 4 | CCC1(CC)C(=O)N(C(=O)NCc2ccc(F)cc2)C1Oc1ccc(C(=O)O)cc1 (configuration not stated)
33 | 3000 | – | CCC1(CC)C(=O)N(C(=O)NCc2ccc(O)cc2)C1Oc1ccc(C(=O)O)cc1 (configuration not stated)
34 | 1800 | 2 | CCC1(CC)C(=O)N(C(=O)NCc2ccc(N)cc2)C1Oc1ccc(C(=O)O)cc1 (configuration not stated)
35 | 21300 | 37 | CCC1(CC)C(=O)N(C(=O)NCc2ccc3ccccc3c2)C1Oc1ccc(C(=O)O)cc1 (configuration not stated)
36 | 7000 | 47 | CCC1(CC)C(=O)N(C(=O)NCc2cccc(C)c2)C1Oc1ccc(C(=O)O)cc1 (configuration not stated)
37 | 8400 | – | CCC1(CC)C(=O)N(C(=O)NCc2cccc3ccccc23)C1Oc1ccc(C(=O)O)cc1 (configuration not stated)
38 | 700 | 33 | CCC1(CC)C(=O)N(C(=O)NCc2ccccc2C)C1Oc1ccc(C(=O)O)cc1 (configuration not stated)
39 | 4000 | 86 | CCC1(CC)C(=O)N(C(=O)NCc2ccc(C)cc2)C1Oc1ccc(C(=O)O)cc1 (configuration not stated)
40 | 1200 | 73 | CCC1(CC)C(=O)N(C(=O)NCc2ccccc2N)C1Oc1ccc(C(=O)O)cc1 (configuration not stated)
41 | 1300 | 33 | CCC1(CC)C(=O)N(C(=O)NCCc2ccccc2)C1Oc1ccc(C(=O)O)cc1 (configuration not stated)
42 | 1500 | 56 | CCC1(CC)C(=O)N(C(=O)NCc2ccccc2)C1Oc1ccc(C(=O)O)cc1 (configuration not stated)
43 | 1500 | -2 | CCC1(CC)C(=O)N(C(=O)NCc2ccccc2O)C1Oc1ccc(C(=O)O)cc1 (configuration not stated)
44 | 4500 | 12 | CCC1(CC)C(=O)N(C(=O)NCCCc2ccccc2)C1Oc1ccc(C(=O)O)cc1 (configuration not stated)
45 | 3200 | 71 | CCC1(CC)C(=O)N(C(=O)NCc2ccccc2)C1Oc1ccc(CC(=O)O)cc1 (configuration not stated)
46 | 3400 | 29 | CCC1(CC)C(=O)N(C(=O)NCc2ccc(Cl)cc2)C1Oc1ccc(C(=O)O)cc1 (configuration not stated)
47 | 9200 | 35 | CCC1(CC)C(=O)N(C(=O)NCCCCc2ccccc2)C1Oc1ccc(C(=O)O)cc1 (configuration not stated)
48 | 4800 | 15 | CCC1(CC)C(=O)N(C(=O)NCCCCCc2ccccc2)C1Oc1ccc(C(=O)O)cc1 (configuration not stated)
